According to publication PMC9774329 (ACS Omega, 2022):

Legend:
Format in all cases: cell-based, human
[1] = system: HCT-116 cell line; test: MTT antiproliferative assay on colon cancer cells; conditions: HCT-116, MTT, 48 h; compared to 3′-O-methyltaxifolin and quercetin
Procedure, shortened: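 HCT-116 cells were seeded at 20,000 cells/well in DMEM with FBS, L-glutamine, penicillin, streptomycin and selenium chloride at 37 °C in CO2. They were exposed to test compound at 5.0–40 μg/mL for 48 h, with untreated controls. MTT (5.0 mg/mL) was added for 4 h, then DMSO […], and OD was read at 570 nm. Done in triplicate.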

[2] = system: colon (HCT-116) cancer cells; test: Apoptosis confirmation by DAPI staining; conditions: HCT-116, 48 h post-treatment
Procedure, shortened: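 Fixed HCT-116 cells were examined for apoptosis after 48 h compound exposure. Cells were fixed in 4% paraformaldehyde and stained in the dark with DAPI (1.0 μg/mL). Nuclear morphology was assessed by fluorescence confocal scanning microscopy.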

[3] = system: caspase-3 expression in HCT-116 cells; test: Caspase-3 detection by ELISA in cell lysates; conditions: HCT-116, 48 h treatment, 40 μg/mL
Procedure, shortened: (§1)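 HCT-116 cells were seeded at 50,000 cells/well in a CO2 incubator. After 24 h, at 70–80% confluence, cells received test compound at 40 μg/mL for 48 h; untreated cells served as controls. Cells were PBS-washed, detached with 0.35% trypsin and spun at 1000 rpm. Pellets were lysed 60 min and re-spun at 1000 rpm for 15 min. Lysates were assayed with human caspase-3 or caspase-9 ELISA kits, absorbance 620 nm.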

[4] = system: caspase-9 expression in HCT-116 cells; test: Caspase-9 detection by ELISA in cell lysates; conditions: HCT-116, 48 h treatment, 40 μg/mL
Procedure, shortened: as §1

Row | SMILES | reduction in the numbers of cancer cells [1] | apoptosis induction (chromatin condensation, nuclear shrinkage) by DAPI staining [2] | caspase-3 expression (ELISA, optical density) [3] | caspase-9 expression (ELISA, optical density) [4]
1 | COc1cc(O)c2c(c1)O[C@H](c1ccc(O)c(OC)c1)[C@@H](O)C2=O [Compound 1, 7,3′-Di-O-methyltaxifolin] | significant reductions | induced apoptosis | increase | increase
2 | COc1cc([C@H]2Oc3cc(O)cc(O)c3C(=O)[C@@H]2O)ccc1O [Compound 2, 3′-O-Methyltaxifolin] |  | induced apoptosis | increase | increase
3 | COc1cc(O)c2c(c1)O[C@H](c1ccc(O)c(O)c1)[C@@H](O)C2=O [Compound 3, 7-O-Methyltaxifolin] | significant reductions | induced apoptosis | increase | increase
4 | O=C1c2c(O)cc(O)cc2OC(c2ccc(O)c(O)c2)C1O (stereo not shown) [Compound 4, Dihydroquercetin (taxifolin)] | significant reductions | induced apoptosis | increase | increase
5 | COc1c(-c2ccc(O)c(O)c2)oc2cc(O)cc(O)c2c1=O [Compound 5, 3-O-Methylquercetin] | significant reductions | induced apoptosis | increase | increase
6 | O=c1c(O)c(-c2ccc(O)c(O)c2)oc2cc(O)cc(O)c12 [Compound 6, Quercetin] |  | induced apoptosis | increase | increase
